Hits are enriched below; roughly 3% of the tested compounds scored in any of these assays.
sEH activator: soluble epoxide hydrolase activators, primary screen, biochemical, human sEH; Bifunctional epoxide hydrolase 2 (Homo sapiens), P34913; purified human sEH enzymatic activity, activator screen; activation, % at 2 µM; hit rate 0.04% among 91,000; AID 717, 2007; in the data active means activation above about 37%
Target sequence (P34913 whole entry, looked up): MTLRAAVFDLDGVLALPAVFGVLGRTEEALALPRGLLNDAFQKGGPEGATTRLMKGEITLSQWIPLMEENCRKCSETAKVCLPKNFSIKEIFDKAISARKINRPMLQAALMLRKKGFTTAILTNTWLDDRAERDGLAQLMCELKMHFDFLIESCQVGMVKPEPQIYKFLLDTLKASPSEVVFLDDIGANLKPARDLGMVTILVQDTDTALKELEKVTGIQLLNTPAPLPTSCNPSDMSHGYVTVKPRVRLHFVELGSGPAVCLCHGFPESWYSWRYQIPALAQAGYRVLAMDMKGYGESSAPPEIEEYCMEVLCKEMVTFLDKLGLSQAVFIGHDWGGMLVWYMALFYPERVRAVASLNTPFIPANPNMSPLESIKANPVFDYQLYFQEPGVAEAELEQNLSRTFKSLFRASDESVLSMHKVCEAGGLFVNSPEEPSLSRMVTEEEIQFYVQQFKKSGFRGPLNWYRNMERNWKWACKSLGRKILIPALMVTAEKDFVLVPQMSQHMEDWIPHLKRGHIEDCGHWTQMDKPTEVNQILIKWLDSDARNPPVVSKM
sEH inh: soluble epoxide hydrolase inhibitors, primary screen, biochemical, human sEH; Bifunctional epoxide hydrolase 2 (Homo sapiens), P34913; recombinant human sEH enzymatic activity assay; inhibition, % at 2 µM; hit rate 0.34% among 91,000; in the data active means inhibition above about 80%
BB579 growth dn: growth inhibitors of yeast BB579 in restrictive medium, primary screen, yeast lifespan-shortening project, S. cerevisiae | OD615, 48 h | inhibition, % at 10 µM | hit rate 0.51% among 140,000 | AID 804, 2007;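 active means inhibition above a set limit, 3 SD over the mean compound inhibition, cut at about 44% in these data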
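Test system: S. cerevisiae DeaD strain BB579 yeast; Medium: restrictive CSMM-D medium; Compound: one dose, 10 µM compound with 0.25% DMSO; Incubation: 4 h cell preincubation, 48 h compound exposure, 30 °C humidified; Signal: OD at 615 nm; Benchmarks: amphotericin B at 10 µg/mL as positive control.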
SDO1 yeast rescue: growth rescue of sdo1-depleted yeast, primary screen, S. cerevisiae, bone marrow failure model | z-score at 10 µM | hit rate 0.21% among 140,000 | AID 817, 2007 | S. cerevisiae sdo1-depleted JHY4D growth rescue, OD600 30 h; stronger effect = higher value; pdr5 snq2 efflux-pump mutant strain;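 active means z-score above 3 at both the 24 hr and the 30 hr optical density reads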;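 further: z-score against mean and SD of all compound wells on the same plate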
Yeast life ext: compounds extending yeast replicative lifespan, primary screen, S. cerevisiae, OD615; S. cerevisiae growth with nicotinamide; deaD strain in restrictive glucose medium; inhibition of the nicotinamide effect, % at 10 µM; hit rate 0.68% among 130,000; AID 775, 2007;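 active means inhibition above a set limit, placed 3 SD over the median of all compounds, cut at about 26% in these data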;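 further: 0% = nicotinamide-treated wells and 100% = cells grown without nicotinamide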
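Test system: DeaD-strain S. cerevisiae / Buffer or medium: restrictive glucose medium / Also added: nicotinamide 1.5 mM / Doses: one concentration, 10 µM, DMSO 0.25% / Schedule: 48 h at 30 °C / Signal: OD615 measurement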
Measles CPE: compounds protecting cells from measles virus cytopathic effect, primary screen, measles RdRp inhibitor project, single point, MLSMR library, absorbance. Measles virus-infected cells, CPE protection. protection (pct of control), % at 4 µM. hit rate 1.5% among 140,000. AID 841, 2007; in the data active means protection mostly above about 24%, no sharp cut-off; inactive means mostly below about 26%
Numbers without * were called inactive; · = no result shown.

SMILES	sEH activator	sEH inh	BB579 growth dn	SDO1 yeast rescue	Yeast life ext	Measles CPE
c1ccc(-c2nnnc3ccccc23)cc1	·	·	-13	-0.63	-1	7
COc1ccc(-n2ncc3c(Nc4cccc(C)c4)ncnc32)cc1	·	·	-24	-1.6	-6	38*
O=C(Nc1ccc(Cl)cc1C(=O)NCC1CCCO1)c1ccc(Cl)cc1Cl (stereo not drawn)	·	·	21	-1.1	2	35
O=C(CNC(=O)c1ccco1)NCC(=O)OCc1cccc(Cl)c1	4	-1	-20	0.04	-4	8
NC(=O)N/N=C/c1c(F)cccc1F	·	·	-11	0.78	1	30
CCc1ccc(NC(=S)N(CCCN2CCN(C)CC2)Cc2cccs2)cc1	·	·	6	1.1	-4	53*
O=C(Nc1nccs1)c1c(O)c2cccc3c2n(c1=O)CCC3	1	2	-23	-2.4	30*	8
CCCCOC(=O)Cn1c(=N)n(CCN2CCOCC2)c2ccccc21	-2	1	·	·	·	·
Cc1nc(-c2ccccc2)cc(N2CCCC2)n1	1	-3	-36	-0.56	-1	33*
C=CCn1c(N)cc(=O)nc1SC(C)C(=O)Nc1cccc2ccccc12 (stereo not drawn)	6	-3	-16	0.78	·	16
Cc1cc([N+](=O)[O-])ccc1NC(=O)Cc1ccc(F)cc1	·	·	-18	-0.98	-5	53*
Cc1ccc(C)c(N2CCN(c3ncnc4c3cnn4-c3ccccc3)CC2)c1	14	-12	-28	-0.81	-8	51*
COC(=O)c1nn(-c2ccc(Cl)cc2)c(=O)cc1Sc1ccccn1	4	-6	-25	-0.64	27	28*
Cc1c(N=C2NC(=O)C(CC(=O)Nc3ccccc3)S2)c(=O)n(-c2ccccc2)n1C (stereo not drawn)	-1	4	-26	-0.65	-32	38*
CCOC(=O)C1CCN(C(=O)CCc2c(C)nc3cc(-c4ccccc4)nn3c2C)CC1	-2	2	-6	-0.57	-13	8
O=C(O)c1cc(S(=O)(=O)Nc2ccc3c(c2)OCCO3)c(Cl)cc1Cl	·	·	-62	1.1	1	17
COc1ccc2c(C)cc(Sc3nnnn3-c3ccccc3)nc2c1	·	·	2	-1.2	-3	53*
CCOC(=O)c1cccc(NC(=O)CSc2nc(N)cc(N)n2)c1	4	-6	-18	1.8	-8	31*
CCc1c(O)nc(SCC(=O)Nc2ccc3c(c2)CCC3)[nH]c1=O	2	-2	-3	0.2	-13	20
COCCNc1nnc(SCC(=O)c2c[nH]c3ccccc23)s1	·	·	-18	0.98	-1	23
Cc1ccc(N2C(=O)N(Cc3ccccc3C)c3ccccc3S2(=O)=O)cc1	·	·	-16	-1.6	8	9
O=C(Nc1ccc(Cc2ccncc2)cc1)C1CCC(N2C(=O)C3C4C=CC(C5CC45)C3C2=O)CC1 (stereo not drawn)	-87	86*	-20	-1.2	0	25
Cc1ccc(S(=O)(=O)N2CCC(C(=O)Nc3ccccc3N3CCCCC3)CC2)cc1	2	-3	-31	-0.73	-4	34*
CC(=O)/C(=N\Nc1ccc(C)cc1)N1CCOCC1	32	-35	92*	-0.88	-13	3
COc1cc(/C=N/OCC(=O)NC23CC4CC(CC(C4)C2)C3)ccc1OCc1ccccc1	·	·	-35	0.83	3	49*
SMILES	sEH activator	sEH inh	BB579 growth dn	SDO1 yeast rescue	Yeast life ext	Measles CPE
Cc1ccc(N2C(=O)c3cccc4c(Oc5ccccc5[N+](=O)[O-])ccc(c34)C2=O)c(C)c1	·	·	-41	-0.04	-3	19
O=C(c1ccccc1)N(Cc1ccc(F)cc1)Cc1nc2ccccc2c(=O)[nH]1	-2	8	-34	-0.64	·	8
CCCCCN1CSC(=S)N(Cc2ccccc2)C1	·	·	26	-2.1	27*	4
[O-][N+]1=C(c2cccs2)CN(O)C1	13	-14	-35	0.94	1	34*
Cc1ccc(NC(=O)c2cccs2)cc1	-8	8	-15	0.06	-7	2
CN(C)S(=O)(=O)N1CCN(c2cccc(Cl)c2)CC1	12	-15	-30	0.98	-14	22
Cc1ccc(NS(=O)(=O)c2ccc(CCC(=O)NCCCOC(C)C)cc2)cc1	·	·	-27	-0.01	3	25*
O=c1c2ccccc2sn1-c1ccccc1	-7	10	-7	-1.9	41*	5
C1CN(CC23CC4CC(CC(C4)C2)C3)CCO1	7	-2	-45	-1.1	·	22
COc1ccc(C(=O)Nc2nc(-c3cccs3)cs2)cc1	10	-9	-15	-1.7	-7	7
O=C1C(C=NCc2ccncc2)=C(O)c2ccccc21	-1	-4	-73	0.23	10	19
CCOC(=O)c1nnn(-c2nonc2N)c1CN(CC)c1ccccc1	10	-9	-61	-0.51	2	3
O=C(O)C1CCCN1C(=O)Nc1ccc(Cl)cc1 (stereo not drawn)	·	·	-42	1.2	4	26*
COc1ccc(C(C(=O)NC2CCCC2)N(C(=O)c2ccoc2C)c2ccc(C)c(C)c2)cc1 (stereo not drawn)	·	·	-15	-0.03	4	5
COc1ccc(/C(=C/c2ccc(OC(F)F)c(OC)c2)C(=O)O)cc1OC	·	·	-21	-0.12	-2	60*
[N-]=[N+]=CC(=O)C(Cc1ccccc1)N1C(=O)c2ccccc2C1=O (stereo not drawn)	16	-17	-12	-0.37	34*	9
CCc1cccc(NC(=O)Cn2cccc2)c1	-4	2	-10	-1.1	-6	50*
COc1ccccc1N1CCN(Cc2cccs2)CC1	14	-13	-11	0.2	-6	96*
Cc1ccc(-c2nnn(CC(=O)N(c3ccccc3)C(C(=O)NC(C)(C)C)c3cccs3)n2)o1 (stereo not drawn)	7	-2	-52	-0.66	·	12
COc1cccc(NC(=O)C23CCC(C)(C(=O)O2)C3(C)C)c1 (stereo not drawn)	0	-4	-2	0.66	-5	4
O=C(Nc1nc(-c2cccs2)c(-c2cccs2)s1)C1CCCC1	·	·	-40	-1.2	-6	·
C/C(=N\NC(=S)Nc1cc(S(=O)(=O)N2CCOCC2)ccc1Cl)c1ccccc1F	·	·	-37	0.43	7	11

Screens (PubChem)
